Assay results published in ChEMBL document CHEMBL1772959, “Comosusols A-D and comosone A: cytotoxic compounds from the brown alga Sporochnus comosus” (J Nat Prod, 2011).

Legend:
[1] = system: HT-29; assay: Growth inhibition of human HT-29 cells after 48 hrs by sulforhodamine B assay; type: functional; settings: HT-29, 48 h
Procedure, shortened: (§1)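 Cultured in MEM with Earle's salts, L-glutamine, nonessential amino acids and sodium pyruvate at 37 C, 5% CO2. Plated at 5000 cells/well with 24 h attachment. Pure compounds were given as serial dilutions from DMSO in medium over 66.7-0.01 μg/mL final. SRB protein staining after TCA fixation at 0 and 48 h, read at 490 nm. GI50 came from comparison with vehicle-only and time-0 values.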

[2] = system: NCI-H460; assay: Growth inhibition of human H460 cells after 48 hrs by sulforhodamine B assay; type: functional; settings: NCI-H460, 48 h
Procedure, shortened: (§2)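 Grown in RPMI 1640 with L-glutamine plus 5% fetal bovine serum at 37 C, 5% CO2. Seeded at 5000 cells/well and allowed to attach 24 h. Pure compounds were added from DMSO as serial dilutions in medium over 66.7-0.01 μg/mL final. Cells were TCA-fixed and SRB-stained at 0 and 48 h, with absorbance read at 490 nm. GI50 was taken against vehicle-only and time-0 readings.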

[3] = Growth inhibition of chinese hamster CHOK1 cells after 48 hrs by sulforhodamine B assay; type: cell-based, Cricetulus griseus; settings: CHO-K1 cells; procedure, shortened: as §1
[4] = system: MCF7; assay: Growth inhibition of human MCF7 cells after 48 hrs by sulforhodamine B assay; type: functional; settings: MCF7, 48 h; procedure, shortened: as §2
[5] = system: SF-268; assay: Growth inhibition of human SF268 cells after 48 hrs by sulforhodamine B assay; type: functional; settings: SF-268, 48 h; procedure, shortened: as §2

Compound | GI50 [1] | GI50 [2] | GI50 [4] | GI50 at 48 h [3] | GI50 [5]
CC(=O)O[C@H]1CC(C)(C)C(=C=C/C(C)=C/C=C/C(C)=C/C=C/C=C(C)/C=C/C=C(\C)C(=O)C[C@@]23O[C@]2(C)C[C@@H](O)CC3(C)C)[C@](C)(O)C1 | 17 µM | 14 µM | 8 µM | 12 µM | 12 µM
OC[C@@H](O)[C@H](O)[C@H](O)[C@@H](O)CO [GALACTITOL] | > 220 µM | > 220 µM | > 220 µM | > 220 µM | > 220 µM
CC(C)=CCC1(CC=C(C)C)C[C@@H](O)C=CC1=O [COMOSONE A] | 19 µM | 19 µM | 14 µM | 17 µM | 13 µM
C=CC(C)(C)C1=CC(=O)C(CC=C(C)C)=CC1=O | 37 µM | 41 µM | 26 µM | 17 µM | 17 µM

Further lines, with some results ahead:

GI50 [1] | GI50 [2] | GI50 [4] | Compound | GI50 at 48 h [3] | GI50 [5]
43 µM | 29 µM | 25 µM | C=CC(C)(C)c1cc(O)c(CC=C(C)C)cc1O [COMOSUSOL C] | 27 µM | 35 µM
53 µM | 55 µM | 52 µM | CC(C)=CCc1cc(O)cc(/C=C\C(C)(C)O)c1O [COMOSUSOL A] | 57 µM | 55 µM
51 µM | 54 µM | 46 µM | C=CC(C)(C)c1cc(O)c(C(O)C(O)C(C)(C)O)cc1O (stereo not given) [COMOSUSOL D] | 63 µM | 59 µM
57 µM | 37 µM | 27 µM | C=CC(C)(C)c1ccc(O)c(CC=C(C)C)c1 | 29 µM | 39 µM
6 µM | 6 µM | 6 µM | C=CC(C)(C)c1cc(O)c(/C=C\C(C)(C)O)cc1O [COMOSUSOL B] | 6 µM | 5 µM
